DSG3 Ab inh: human desmoglein-3 autoantibody binding inhibition; DSG3-coupled beads, scFv-anti-DSG3-GFP binding, flow cytometry; active compounds read low; P32926; 310,000 compounds, 0.48% hits; binding (percent of control), % at 10 µM; AID 588358;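 active = binding more than 3 SD below its plate's average and above zero; inconclusive = below that plate limit but binding exactly zero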;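 note: hits lower antibody fragment binding to DSG3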
SENP1 FRET inh: inhibitors of human SENP1 SUMO protease catalytic domain; AID 624204; Q9P0U3; recombinant SENP1 catalytic domain, CyPet-SUMO1-YPet FRET cleavage; 360,000 compounds, 0.21% hits; inhibition, % at 10 µM;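 active = inhibition at least 30% at 10 µM, raw YFP signal under a set limit, fluorescence ratio 0.5 to 1.5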
Target sequence (Q9P0U3 419-644 limits assumed): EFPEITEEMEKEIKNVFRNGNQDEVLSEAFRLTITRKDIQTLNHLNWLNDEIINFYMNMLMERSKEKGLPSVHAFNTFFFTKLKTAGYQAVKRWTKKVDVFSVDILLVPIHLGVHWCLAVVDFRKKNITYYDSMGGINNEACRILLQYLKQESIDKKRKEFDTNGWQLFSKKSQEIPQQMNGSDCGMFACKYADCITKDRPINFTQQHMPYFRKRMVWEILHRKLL
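system = hSENP1 catalytic domain, recombinant | reagent = SFCypet-SUMO1-SFYpet substrate at 25 nM | doses = one dose per compound, 10 µM, 0.5% DMSO | incubation = enzyme reaction for 50 min at room temperature, dark | measured by = FRET, CFP and YFP emission | controls = no-enzyme low, enzyme-DMSO high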
Myeloid diff MLP: promotes myeloid progenitor differentiation. calls only at 10 µM. 360,000 compounds, 1% hits. ER-HoxA9 myeloid progenitors, lysozyme-GFP differentiation, flow cytometry;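 active = normalized GFP-positive differentiation at or above the plate's own cutoff, the solvent-only control mean plus 3 SD; inconclusive = no clear call, values can overlap the other calls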;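 note: cells exposed to compound for four days before flow analysis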
Granule exo inh: lytic granule exocytosis inhibition; AID 651702; 360,000 compounds, 0.66% hits; inhibition, % at 10 µM; TALL-104 LAMP-1 surface exposure, flow cytometry; cells stimulated with thapsigargin and PMA;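 active = inhibition above about 55%, limit read from the data; inconclusive = no clear call, values can overlap the other calls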
Cardio protect: myocardial damage modulation in H9c2 cells; AID 588492; protection from H2O2 cell death, % at 20 µM; 360,000 compounds, 0.63% hits; H9c2 cardiomyocytes, H2O2 injury protection, ATPLite, 2 h;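 active = compounds giving at least 50% protection of heart cells from peroxide-induced death in the single-dose screen, raw or plate-pattern-corrected value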
HNF4A DNA FP: change in binding of human HNF4 alpha to DNA; 360,000 compounds, 0.3% hits; activity change, % at 10 µM; P41235; HNF4a-FITC DNA binding, fluorescence polarization, 1 h; in the data active = activity change above about 30%, passing the limit was not always enough
Numbers stand for hits; . = inactive; ? = inconclusive; / = not tested or not shown; + = active, no number. A selection: hits, their analogues and other compounds. The true share with any hit is near 3%.

SMILES	DSG3 Ab inh	SENP1 FRET inh	Myeloid diff MLP	Granule exo inh	Cardio protect	HNF4A DNA FP
CN(C)CCCn1c2c(c(SCC(=O)Nc3cccc4ccccc34)nc1=O)CCCC2	.	.	.	.	.	.
Cc1ccc2[nH]c(=O)c(CN(Cc3ccco3)S(=O)(=O)c3c(C)ccc4nsnc34)cc2c1	.	.	.	.	50	.
COC(=O)CC/C(=N/Nc1ccc(Cl)c(Cl)c1)C(=O)OC	.	.	.	.	.	.
Cc1nc2nc(-c3cccnc3)[nH]n2c(=O)c1C	.	.	.	.	.	.
Cc1ccc(CSC(Nc2ccc(F)cc2)=C(C#N)C#N)cc1	.	.	.	.	.	.
COc1ccc(-c2[nH][nH]c(=O)c2NC(=O)c2ccc(C)cc2)cc1	/	.	.	.	.	.
CCC(=O)OCc1c(C(F)(F)F)nn(C)c1Sc1ccc(Cl)cc1	.	.	.	.	.	.
Cc1[nH]c2ccccc2c1C(=O)C(C)OC(=O)c1ccc(Cl)nc1 (centres undefined)	.	.	.	.	.	.
CSc1ccc(CN(C)C(=O)c2cc3ccccc3o2)cc1	/	.	.	.	.	.
Cc1oc2c(O)c(O)ccc2c(=O)c1-c1cnn(-c2ccccc2)c1	.	.	.	.	87	.
O=C(c1ccccc1)N1CCN(C(=S)NCc2ccco2)CC1	.	.	.	.	.	.
COc1cccc(/C=N/Nc2nn3cnnc3c3ccccc23)c1O	.	55	.	.	50	.
CC(=O)Oc1c(C)c(OC(C)=O)c2c(c1C(C)=O)OC1CC(=O)C(C(C)=O)=C(O)C21C (centres undefined)	.	.	.	.	.	.
CC(=O)Nc1ccc(NC2=Nc3ccccc3N3C2=Nc2c(c(C)nn2-c2ccccc2)C3c2ccccc2)cc1 (centres undefined)	.	.	.	58	.	.
Oc1c(Cl)cc(Cl)cc1C=Nc1ccc2c(c1)OCCO2	/	.	.	.	72	.
CSc1ncccc1C(=O)OCC(=O)Nc1ccc2c(c1)CCC2	.	.	.	.	.	.
COC(=O)N1C(=O)[C@@](c2ccccc2)(C2CCCC2)N1C(=O)OC	.	.	.	.	.	.
CCOC(=O)C(=O)N1CCN(c2cc3c(cc2[N+](=O)[O-])n(C)c(=O)n3C)CC1	.	.	.	.	.	.
COc1ccc(S(=O)(=O)N2CCN(CC3CC=CCC3)CC2)cc1 (centres undefined)	.	.	.	.	.	.
C=CCn1c(C)cc(C(=O)COC(=O)CNC(=O)c2ccccc2)c1C	71.8	.	.	.	.	.
O=c1oc2cc(Cl)ccc2n1CSc1nc2ccccc2s1	.	.	+	.	.	.
COc1cc(N(C)C)ccc1C=c1c2ccccc2n2c1cc(-c1ccccc1)[n+]2C	.	.	/	99.6	.	.
COc1ccc(-n2c(Cc3cccn3C)nnc2SCC(=O)Nc2ccc(F)cc2F)cc1	.	.	+	.	.	.
O=C(CC1CC2CCC1C2)Nc1nc(-c2ccccn2)cs1 (centres undefined)	.	.	.	.	53	.
Cn1cccc1/C=C1\SC(=S)N(NC(=O)c2ccccc2Cl)C1=O	.	.	.	.	.	69
SMILES	DSG3 Ab inh	SENP1 FRET inh	Myeloid diff MLP	Granule exo inh	Cardio protect	HNF4A DNA FP
COC(=O)c1ccccc1NC(=O)/C=C/c1cc(OC)c(OC)c(OC)c1	/	.	.	.	57	.
Cc1sc(NC(=S)NC(=O)c2ccccc2)c(C#N)c1C	/	.	.	.	.	.
Cc1ccc(-c2cc(-c3ccco3)c3c(N)c(C(=O)NN)oc3n2)cc1	.	.	+	.	.	.
CCN(CC)C(=O)c1cccc(NC(=O)CC23CC4CC(CC(C4)C2)C3)c1	/	.	+	.	.	.
COc1ccccc1NCCC(=O)OCC(=O)Nc1cc([N+](=O)[O-])ccc1F	.	.	.	.	.	.
CCn1c(=O)c(C(=O)NCCc2ccc(Cl)cc2)c(O)c2ccccc21	.	.	.	.	.	.
COc1cc([C@H]2c3[nH]c4ccccc4c3C[C@H]3C(=O)N4[C@@H](c5cc(OC)c(OC)c(OC)c5)c5[nH]c6ccccc6c5C[C@H]4C(=O)N23)cc(OC)c1OC	.	.	.	.	.	.
CCOC(=O)c1nn(-c2ccccc2)c(=O)c2c(NC(C)=O)scc12	61.9	.	.	.	.	.
Cc1cccc(N2CCN(C(=O)c3cc4c(=O)n(C)c5ccccc5c4n3C)CC2)c1C	.	.	+	.	.	.
CCN1CCN(CCCNC(=O)CCC(=O)N2CCOc3ccccc32)CC1	.	.	.	.	.	.
CCN(CC)C(=O)C(c1ccccc1)S(=O)(=O)N1CCOCC1 (centres undefined)	.	.	.	.	.	.
C=CCNc1nnc(SC2CC(=O)N(c3ccc(OCCC)cc3)C2=O)s1 (centres undefined)	.	.	.	66.5	.	.
CCc1ccc(S(=O)(=O)NC2CCCCNC2=O)cc1 (centres undefined)	76.3	.	.	.	.	.
Cc1ccc(C)c2[nH]c(=O)c(CN(Cc3ccc4c(c3)OCO4)Cc3nnnn3Cc3ccco3)cc12	.	.	.	.	60.2	.
C=CCN1C(=O)/C(=C/c2ccc(-c3ccc(F)cc3)o2)SC1=S	.	.	.	93	.	.
CCOc1ccc(S(=O)(=O)Nc2ccccc2C(=O)Nc2ccccc2N2CCOCC2)cc1	.	.	.	.	.	.
NNC(=O)c1oc2nc(-c3cccs3)cc(-c3ccco3)c2c1N	.	.	+	.	.	.
O=C(NC1CCS(=O)(=O)C1)c1ccc(S(=O)(=O)N2CCCCC2)cc1 (centres undefined)	.	.	.	.	.	.
CCCC1(CCC)NC(=O)N(CC(=O)Nc2ccc(Cl)c(S(=O)(=O)N3CCOCC3)c2)C1=O	.	.	.	.	.	.
Cn1c(=O)c2[nH]c(NN=Cc3cccc(Br)c3)nc2n(C)c1=O	.	.	.	.	50	.
COC(=O)Nc1nc(C)c(C(=O)c2ccccc2)s1	.	.	.	.	.	.
COc1ccc(/C=N/NC(=O)c2ccc(COc3cccc4cccnc34)cc2)cc1OC	5.2	.	.	.	54	.
